For one molecule, EC50, %max and inhibition results are on record in ChEMBL document CHEMBL3352313 (J Med Chem, 2014).

For orientation: EC50 means the concentration at which the effect is half-maximal. For orientation: inhibition means the drop in the measured response relative to a control, in per cent. Read a low inhibition as a weak effect.

Assay [1] addresses T1, Muscarinic acetylcholine receptor M5 (Rattus norvegicus, UniProt P08911).
T1 sequence (P08911 whole entry): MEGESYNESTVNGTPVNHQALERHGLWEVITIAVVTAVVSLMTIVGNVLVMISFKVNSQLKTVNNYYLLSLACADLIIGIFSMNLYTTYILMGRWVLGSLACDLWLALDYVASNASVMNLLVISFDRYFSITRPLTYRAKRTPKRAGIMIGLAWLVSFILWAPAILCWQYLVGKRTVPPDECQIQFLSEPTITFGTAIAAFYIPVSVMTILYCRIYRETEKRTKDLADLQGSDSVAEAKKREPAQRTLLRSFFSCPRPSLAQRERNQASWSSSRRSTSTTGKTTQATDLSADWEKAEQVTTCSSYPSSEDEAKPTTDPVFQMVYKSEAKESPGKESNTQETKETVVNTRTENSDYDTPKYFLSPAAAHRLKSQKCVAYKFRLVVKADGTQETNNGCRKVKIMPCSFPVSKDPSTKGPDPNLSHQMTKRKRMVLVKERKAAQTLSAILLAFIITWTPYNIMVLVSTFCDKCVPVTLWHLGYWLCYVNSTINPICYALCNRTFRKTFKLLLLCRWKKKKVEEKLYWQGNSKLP
Briefly: Activity at rat muscarinic acetylcholine receptor subtype 5 expressed in CHO cells by calcium mobilization assay. The assay is classed as functional, cell-based. Put shortly:
(§1)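 Muscarinic subtype selectivity by fluorescence calcium mobilization in highly expressing CHO lines with similar receptor levels; Gi/o-coupled M2 and M4 cells co-transfected with chimeric Gqi5 to couple to Ca2+ mobilization. Read-outs are PAM EC50 and ACh max response. Mean ± SEM of at least three independent determinations.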
In general terms: Calcium flux is commonly read through the fluorescence of an indicator in the cells.

In assay [2] the target is Muscarinic acetylcholine receptor M3 (Homo sapiens, UniProt P20309). Briefly: Activity at human muscarinic acetylcholine receptor subtype 3 expressed in CHO cells by calcium mobilization assay acetylcholine. It is filed as functional, cell-based. The procedure, abridged: as §1
In assay [3] the target is Sigma non-opioid intracellular receptor 1 (Homo sapiens) (UniProt Q99720). Briefly: Displacement of radioligand from human sigma-1 receptor at 10 uM. Put shortly: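 Pan Labs lead profiling radioligand binding battery of 68 GPCRs, ion channels and transporters, with test compound present at 10 μM.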
In assay [4] the target is T2, Muscarinic acetylcholine receptor M1 (Rattus norvegicus, UniProt P08482).
T2 sequence (P08482 whole entry): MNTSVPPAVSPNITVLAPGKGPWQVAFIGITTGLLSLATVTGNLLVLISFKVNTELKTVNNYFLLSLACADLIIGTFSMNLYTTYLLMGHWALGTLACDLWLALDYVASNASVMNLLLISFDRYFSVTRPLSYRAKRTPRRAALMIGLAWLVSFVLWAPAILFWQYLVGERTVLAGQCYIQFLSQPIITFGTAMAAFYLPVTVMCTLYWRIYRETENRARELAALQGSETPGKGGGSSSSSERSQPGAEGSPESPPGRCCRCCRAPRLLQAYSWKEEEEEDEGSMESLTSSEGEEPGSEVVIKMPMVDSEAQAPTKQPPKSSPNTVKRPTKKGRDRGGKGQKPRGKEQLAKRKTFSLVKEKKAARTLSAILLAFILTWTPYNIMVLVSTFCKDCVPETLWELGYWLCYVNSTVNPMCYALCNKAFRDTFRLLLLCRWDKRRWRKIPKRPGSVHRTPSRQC
Put plainly: Activity at rat muscarinic acetylcholine receptor subtype 1 expressed in CHO cells by calcium mobilization assay. It is filed as functional, cell-based. Put shortly: as §1

Sequence of Muscarinic acetylcholine receptor M3 (P20309 whole entry, looked up): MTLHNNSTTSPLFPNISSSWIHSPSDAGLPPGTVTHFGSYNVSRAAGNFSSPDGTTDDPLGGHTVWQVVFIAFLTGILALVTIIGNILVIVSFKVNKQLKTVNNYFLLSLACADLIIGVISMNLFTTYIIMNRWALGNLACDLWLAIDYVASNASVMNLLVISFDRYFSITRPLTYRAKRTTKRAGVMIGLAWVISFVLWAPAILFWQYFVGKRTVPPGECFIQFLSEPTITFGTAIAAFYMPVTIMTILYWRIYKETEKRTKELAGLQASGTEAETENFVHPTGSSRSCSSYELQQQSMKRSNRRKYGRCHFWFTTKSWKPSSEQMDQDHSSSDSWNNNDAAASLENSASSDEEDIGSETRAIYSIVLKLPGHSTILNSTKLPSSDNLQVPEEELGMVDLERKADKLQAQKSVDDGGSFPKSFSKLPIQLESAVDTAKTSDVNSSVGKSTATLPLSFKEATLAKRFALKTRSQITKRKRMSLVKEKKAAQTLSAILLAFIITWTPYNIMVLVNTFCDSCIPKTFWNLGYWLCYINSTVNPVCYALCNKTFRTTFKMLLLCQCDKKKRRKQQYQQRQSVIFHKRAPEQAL
Sequence of Sigma non-opioid intracellular receptor 1 (Homo sapiens) (Q99720 whole entry): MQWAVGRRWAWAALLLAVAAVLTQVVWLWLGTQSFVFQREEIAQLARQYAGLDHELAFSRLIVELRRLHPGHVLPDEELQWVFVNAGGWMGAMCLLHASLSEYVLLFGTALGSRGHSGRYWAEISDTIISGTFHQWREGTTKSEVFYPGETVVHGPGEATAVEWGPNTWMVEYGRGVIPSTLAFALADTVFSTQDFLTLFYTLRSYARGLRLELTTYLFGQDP

For `CCN(Cc1ccccc1C(F)(F)F)C(=O)C1CCN(S(=O)(=O)c2ccc3[nH]ncc3c2)CC1`, the EC50 in assay [1] was 610 nM; in assay [4], 2000 nM. Further, in assay [2], the %max was found to be 67%. Moreover, in assay [3], the inhibition was determined as 53%.
